Results reported in article PMC7004090 (Clinical Pharmacology in Drug Development, 2019).
Read-outs that look alike come from different tables or passages of the source.

Tests used:
[1] = system: healthy Japanese postmenopausal women; test: Safety: incidence of adverse events; assay type: in vivo, human; conditions: 6 weeks, n = 20
Summary of the method: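 Randomized, single-blind, saline placebo-controlled trial in healthy Japanese postmenopausal women, with sc dosing for 6 weeks. Adverse events came from self-report, interviews or other tests, with onset, severity, seriousness, outcome and drug relationship recorded. Coding used MedDRA v17.1 preferred terms. Vital signs, 12-lead ECG, haematology, blood biochemistry and urinalysis were also monitored.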

[2] = system: patients with osteoporosis; conditions: TOWER trial, once-weekly 56.5 μg, cited from earlier work
[3] = system: subjects in the safety assessment population; conditions: 24-month open-label once-weekly trial, cited from earlier work
[4] = system: subjects of phase 2b trial; conditions: cited from earlier work
[5] = subjects with severe renal impairment (eGFR 15.0–29.9 mL/min/1.73 m^2); cited from earlier work
[6] = Cohort 2 BIW: 28.2 μg twice weekly sc, intervals 2, 5 days
[7] = Cohort 3 BIW: 28.2 μg twice weekly sc, intervals 1, 6 days

**Q.** Which results are given for `CC[C@H](C)[C@H](NC(=O)[C@H](CCC(=O)O)NC(=O)[C@H](CO)NC(=O)[C@@H](NC(=O)[C@@H](N)CO)C(C)C)C(=O)N[C@@H](CCC(N)=O)C(=O)N[C@@H](CC(C)C)C(=O)N[C@@H](CCSC)C(=O)N[C@@H](Cc1cnc[nH]1)C(=O)N[C@@H](CC(N)=O)C(=O)N[C@@H](CC(C)C)C(=O)NCC(=O)N[C@@H](CCCCN)C(=O)N[C@@H](Cc1cnc[nH]1)C(=O)N[C@@H](CC(C)C)C(=O)N[C@@H](CC(N)=O)C(=O)N[C@@H](CO)C(=O)N[C@@H](CCSC)C(=O)N[C@@H](CCC(=O)O)C(=O)N[C@@H](CCCN=C(N)N)C(=O)N[C@H](C(=O)N[C@@H](CCC(=O)O)C(=O)N[C@@H](Cc1c[nH]c2ccccc12)C(=O)N[C@@H](CC(C)C)C(=O)N[C@@H](CCCN=C(N)N)C(=O)N[C@@H](CCCCN)C(=O)N[C@@H](CCCCN)C(=O)N[C@@H](CC(C)C)C(=O)N[C@@H](CCC(N)=O)C(=O)N[C@@H](CC(=O)O)C(=O)N[C@H](C(=O)N[C@@H](Cc1cnc[nH]1)C(=O)N[C@@H](CC(N)=O)C(=O)N[C@@H](Cc1ccccc1)C(=O)O)C(C)C)C(C)C` [teriparatide]?
**A.** Blood pressure decreased [1, 6]: 0 (0.0) number of subjects (%); Chest discomfort [1, 6]: 1 (5.0) number of subjects (%); Constipation [1, 6]: 0 (0.0) number of subjects (%); Dizziness [1, 6]: 0 (0.0) number of subjects (%); Dyspepsia [1, 6]: 0 (0.0) number of subjects (%); Feeling abnormal [1, 6]: 1 (5.0) number of subjects (%); Fractured coccyx [1, 6]: 0 (0.0) number of subjects (%); Gamma-glutamyltransferase increased [1, 6]: 0 (0.0) number of subjects (%); Headache [1, 6]: 4 (20.0) number of subjects (%); Injection site erythema [1, 6]: 3 (15.0) number of subjects (%); Malaise [1, 6]: 0 (0.0) number of subjects (%); Nasopharyngitis [1, 6]: 1 (5.0) number of subjects (%); Nausea [1, 6]: 10 (50.0) number of subjects (%); Pruritus [1, 6]: 0 (0.0) number of subjects (%); Rash [1, 6]: 0 (0.0) number of subjects (%); Somnolence [1, 6]: 0 (0.0) number of subjects (%); Vomiting [1, 6]: 5 (25.0) number of subjects (%); Abdominal pain [1, 7]: 0 (0.0) number of subjects (%); Adverse events, Total [1, 7]: 16 (80.0) number of subjects (%); Alanine aminotransferase increased [1, 7]: 0 (0.0) number of subjects (%); Arthralgia [1, 7]: 0 (0.0) number of subjects (%); Aspartate aminotransferase increased [1, 7]: 0 (0.0) number of subjects (%); Blood pressure decreased [1, 7]: 0 (0.0) number of subjects (%); Chest discomfort [1, 7]: 0 (0.0) number of subjects (%); Constipation [1, 7]: 0 (0.0) number of subjects (%); Dizziness [1, 7]: 0 (0.0) number of subjects (%); Dyspepsia [1, 7]: 0 (0.0) number of subjects (%); Feeling abnormal [1, 7]: 0 (0.0) number of subjects (%); Fractured coccyx [1, 7]: 0 (0.0) number of subjects (%); Gamma-glutamyltransferase increased [1, 7]: 0 (0.0) number of subjects (%); Headache [1, 7]: 6 (30.0) number of subjects (%); Injection site erythema [1, 7]: 13 (65.0) number of subjects (%); Malaise [1, 7]: 0 (0.0) number of subjects (%); Nasopharyngitis [1, 7]: 0 (0.0) number of subjects (%); Nausea [1, 7]: 10 (50.0) number of subjects (%); Pruritus [1, 7]: 1 (5.0) number of subjects (%); Rash [1, 7]: 1 (5.0) number of subjects (%); Somnolence [1, 7]: 0 (0.0) number of subjects (%); Vomiting [1, 7]: 6 (30.0) number of subjects (%); adverse events, subjects affected ([2]; 271 of 290 subjects): 93.4%; Malaise ([2]; n = 21 of 290): 7.2%; abdominal discomfort ([2]; n = 22 of 290): 7.6%; Vomiting ([2]; n = 33 of 290): 11.4%; Headache ([2]; n = 39 of 290): 13.4%; Nausea ([2]; n = 59 of 290): 20.3%; adverse events, subjects affected ([3]; 181 of 189 subjects): 95.8%; abdominal discomfort ([3]; n = 25 of 189): 13.2%; Malaise ([3]; n = 33 of 189): 17.5%; Headache ([3]; n = 37 of 189): 19.6%; Vomiting ([3]; n = 42 of 189): 22.2%; Nausea ([3]; n = 69 of 189): 36.5%; Incidence of adverse events ([4]; once-weekly 14.1-μg dosing group, 14 of 73 subjects): 19.2%; frequency of nausea ([4]; once-weekly 14.1-μg group, 4 of 73 patients): 5.5%; Incidence of adverse events ([4]; once-weekly 28.2-μg dosing group, 14 of 75): 18.7%; frequency of nausea ([4]; once-weekly 28.2-μg group, 7 of 75): 9.3%; Incidence of adverse events ([4]; once-weekly 56.5-μg dosing group, 30 of 72): 41.7%; frequency of nausea ([4]; once-weekly 56.5-μg group, 15 of 72): 20.8%; elimination half-life [5]: significantly prolonged
